Assay outcomes: PubChem, several laboratories
Most compounds without a hit are left out; they make up all but 2.2% or so of the library.
CendR NRP1 mod = modulators of CendR peptide binding to NRP-1, primary screen, biochemical, fluorescence polarization, uHTS. AID 602438, 2012. hit rate 0.85% among 360,000. Neuropilin-1 (Homo sapiens), O14786. FAM-RPARPAR peptide binding to NRP-1. inhibition, % at 25 µM;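 active = inhibition or corrected inhibition above about 18%, plus a signal ratio from 0.5 to 1.5, limit read from the data, passing the limit was not always enough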
Target sequence (O14786 whole entry, looked up): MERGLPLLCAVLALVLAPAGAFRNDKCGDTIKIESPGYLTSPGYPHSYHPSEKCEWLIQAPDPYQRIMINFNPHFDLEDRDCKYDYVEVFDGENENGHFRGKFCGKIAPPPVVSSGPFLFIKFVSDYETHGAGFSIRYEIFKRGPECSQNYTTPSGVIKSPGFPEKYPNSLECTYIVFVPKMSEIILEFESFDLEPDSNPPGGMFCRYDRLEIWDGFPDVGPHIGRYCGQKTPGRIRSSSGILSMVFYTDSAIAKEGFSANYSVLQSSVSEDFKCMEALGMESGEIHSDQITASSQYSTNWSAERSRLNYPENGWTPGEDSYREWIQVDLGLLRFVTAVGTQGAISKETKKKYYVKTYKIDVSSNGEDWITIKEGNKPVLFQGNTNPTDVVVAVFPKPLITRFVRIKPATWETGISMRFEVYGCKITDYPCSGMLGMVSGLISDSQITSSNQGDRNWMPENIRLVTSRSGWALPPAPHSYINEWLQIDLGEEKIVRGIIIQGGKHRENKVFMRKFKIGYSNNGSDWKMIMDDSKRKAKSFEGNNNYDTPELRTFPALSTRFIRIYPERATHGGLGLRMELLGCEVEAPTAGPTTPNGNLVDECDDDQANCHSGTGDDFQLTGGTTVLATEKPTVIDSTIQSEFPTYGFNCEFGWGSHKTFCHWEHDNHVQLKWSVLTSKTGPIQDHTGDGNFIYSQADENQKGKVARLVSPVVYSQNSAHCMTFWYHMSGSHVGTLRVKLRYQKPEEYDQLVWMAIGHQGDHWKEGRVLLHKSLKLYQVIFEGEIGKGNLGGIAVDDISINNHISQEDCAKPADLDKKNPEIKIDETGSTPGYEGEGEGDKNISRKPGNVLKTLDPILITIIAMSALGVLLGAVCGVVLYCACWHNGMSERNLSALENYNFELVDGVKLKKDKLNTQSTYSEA
Exocytosis inh = LAMP-1 surface exposure blockers, TALL-104 cells – cell-based, flow cytometry, MLPCN library, primary screen; TALL-104 LAMP-1 surface exposure; cells stimulated with thapsigargin and PMA; inhibition, % at 10 µM; hit rate 0.66% among 360,000;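 active = inhibition above about 55%, limit read from the data; inconclusive = no clear call, values can overlap the other calls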
ARFGAP1 inhibitor = inhibitors of rat ARFGAP1 GAP activity, primary screen, biochemical, fluorescence polarization, GDP tracer; inhibition, % at 16.5 µM; ADP-ribosylation factor GTPase-activating protein 1 (Rattus norvegicus), Q62848; hit rate 0.26% among 360,000; AID 651572, 2012; Arfgap1-stimulated ARF1 GTP hydrolysis, GDP FP detection;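 active = inhibition above a per-plate limit, mean inhibition of low control wells plus 3 SD, cut at about 25% in these data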
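Assay system: purified rat His6-Arfgap1 residues 1-136 (GAP domain); Reagent: human Δ17 ARF1 bound to GTP; Dosing: 16.5 µM single point, 1.26% DMSO; Times: GTP hydrolysis reaction 2 h at 25 °C; Signal: FP, GDP Alexa 633 tracer displaced from anti-GDP antibody, 620/688 nm; Measure: % inhibition from polarization.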
V-ATPase pHluor = regulators of yeast V-ATPase proton pumping, primary screen, pHLuorin cytosolic pH fluorescence | S. cerevisiae | response, % at 10 µM | hit rate 0.37% among 350,000; in the data active = response mostly above about 7.3%, no sharp cut-off; inactive = mostly below about 5.4%; also: actives read high
ASAP1 GAP inh = inhibitors of human ASAP1 ArfGAP activity, primary screen, biochemical, fluorescence polarization; Arf-GAP with SH3 domain, ANK repeat and PH domain-containing protein 1 (Homo sapiens), …; ASAP1-stimulated ARF1 GTP hydrolysis, GDP FP detection; inhibition, % at 16.5 µM; hit rate 0.19% among 360,000; in the data active = inhibition above about 25%
ARFGAP1 confirm = ARFGAP1 inhibitor hit confirmation, biochemical, fluorescence polarization, triplicate; ARFGAP1-stimulated ARF1 GTP hydrolysis, GDP tracer FP; hit rate 30% among 890; shares compounds with ARFGAP1 inhibitor; inhibition, % at 16.5 µM; AID 651608, 2012;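 active = average inhibition over triplicates above the hit cutoff set in the earlier primary screen, cut at about 25% in these data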
Hits are given with their value; – = inactive; ? = inconclusive; · = no result shown.

SMILES	CendR NRP1 mod	Exocytosis inh	ARFGAP1 inhibitor	V-ATPase pHluor	ASAP1 GAP inh	ARFGAP1 confirm
COc1ccc(C(=O)N/N=C/c2cc(Br)ccc2O)cc1OC	–	–	33	–	–	50
CN(C)S(=O)(=O)Nc1ccc2c(c1)Cc1ccccc1-2	–	–	28	–	–	–
COc1ccccc1/C=N\NC(=O)c1ccc(COc2ccc(C)c(C)c2)o1	–	–	–	–	–	·
C[C@H](CO)N1C[C@H](C)[C@H](CN(C)C(=O)Nc2cccc(F)c2)Oc2cc(C#CC3(O)CCCC3)ccc2S1(=O)=O	–	–	29	–	–	–
COCCCn1c(C)cc(C(=O)CN2c3cccc4cccc(c34)S2(=O)=O)c1C	–	–	32	–	–	36
COCc1cc(N2CCNC[C@H]2C)ccc1N1CCN(Cc2ccccc2)[C@@H](C)C1	·	·	–	·	–	·
O=C1c2ccccc2C(Nc2ccc3c(c2)OCCO3)N1c1ccc(Cl)cn1 (centres undefined)	–	–	25.4	–	–	–
CC(C)C[C@H](NC(=O)c1nc[nH]c1C(=O)N[C@@H](CCCCN)C(=O)OC(C)(C)C)C(=O)OC(C)(C)C	–	–	·	–	·	·
Cc1c(-c2nc(N)nc(Nc3ccc(F)cc3)n2)oc2ccccc12	–	–	33.4	–	–	–
Nc1cccc(-c2nc3cc(S(=O)(=O)c4ccc5oc(-c6cccc(N)c6)nc5c4)ccc3o2)c1	–	–	26.1	–	–	–
COc1cccc(-c2cnc3c(NC(C)=O)cc(-c4cccc(C(=O)NCCN(C)C)c4)cn23)c1	–	–	44	·	–	–
Cc1ccc(-n2c(=O)cc(N3CC(C)CC(C)C3)[nH]c2=O)cc1 (centres undefined)	–	–	–	–	–	·
CC(=O)n1c(=O)c2ccccc2c(=O)n1-c1ccccc1	–	–	32.0	–	–	–
COc1ccc(-c2cc3cc(OC)c(OC)cc3cn2)cc1	–	–	29	–	–	31
CC(C)N(C(=O)NC(=O)Nc1ccc(S(=O)(=O)N2CCCC2)cc1)S(C)(=O)=O	–	–	36	–	–	–
CCOC(=O)[C@]12CCC=C1N(Cc1ccccc1)C(=O)[C@H](CC(=O)NCc1ccccc1)C2	–	–	–	·	–	·
CN1CCN(c2ccc(Cl)cc2NC(=O)/C=C/c2ccc(F)cc2)CC1	–	–	25.1	–	–	–
CCN(Cc1ccc2c(c1)OCCO2)C(=O)CN1C(=O)NC2(CCCCC2)C1=O	–	–	–	–	–	·
COc1ccc(/C=N/NC(=O)c2cc3cc(OC)c(OC)cc3[nH]2)cc1	–	–	39	–	–	51
COc1cc2c3nnc(-c4ccc(F)cc4)c-3cn(Cc3ccc(C)cc3)c2cc1OC	–	–	39	–	–	48
CC(C)Cn1c(N)c(C(=O)CSc2nc3ncc(Cl)cc3[nH]2)c(=O)n(C)c1=O	–	–	25.2	–	–	–
COc1ccc(NC(=O)CSc2nnc(-c3ccncc3)n2CC2CCCO2)c(OC)c1 (centres undefined)	–	–	26	–	–	–
O=C(CSc1nnc(-c2cccs2)o1)OCc1ccccc1	–	–	–	–	–	·
COc1cc2cnc(-c3ccccc3)cc2cc1OC	–	–	–	–	–	·
COc1ccc(-c2sc(C(=O)c3ccc(Cl)cc3Cl)cc2CC(=O)O)cc1	–	–	–	–	–	·
SMILES	CendR NRP1 mod	Exocytosis inh	ARFGAP1 inhibitor	V-ATPase pHluor	ASAP1 GAP inh	ARFGAP1 confirm
CCc1noc(C)c1C(=O)OCC(=O)c1ccccc1OC	–	–	–	–	–	·
CCOC(=O)c1ccc(/C=C2\c3ccccc3C(=O)N2c2ccccc2)cc1F	–	–	–	–	–	·
N#Cc1c(N)n(-c2ccc(N)cc2)c2nc3ccccc3nc12	–	–	–	–	–	·
Cc1[nH]c2c(C)cccc2c1CCNC(=O)c1ccc2c(c1[N+](=O)[O-])C(=O)c1ccccc1C2=O	–	–	26	–	–	–
CC(Sc1nnc(C2CC2)n1-c1ccccc1)C(=O)N1CCNC1=O (centres undefined)	–	–	–	–	–	·
O=C(CSc1nnc(SCc2cccc3ccccc23)s1)N/N=C/c1c[nH]c2ccccc12	–	–	32	–	–	–
CCOc1ccc(CCN2C(=S)N([C@@H](Cc3ccc(O)cc3)CN3CCC[C@@H]3CN3C(=S)NC[C@@H]3Cc3ccc(O)cc3)C[C@@H]2Cc2ccc(O)cc2)cc1	–	–	25.8	·	–	–
Cc1ccc(CN2CCC=CS2(=O)=O)cc1	·	·	–	·	–	·
CC(=O)Nc1ccc(OCC(O)Cn2c3ccccc3c3ccccc32)c(C)c1 (centres undefined)	–	–	25.4	–	–	25.8
O=C1CC2C(CCC23OCCO3)c2ccc3ccccc3c21 (centres undefined)	–	–	–	–	–	·
COc1cc(/C=C2\SC(N)=NC2=O)ccc1OCC(=O)Nc1ccc(C)cc1	–	–	45.0	–	–	72.0
Cc1cc(S(=O)(=O)Nc2cccnc2)c(C)s1	–	–	25.4	–	–	–
C=CCNc1nc(NCc2cccc(OC)c2)c2sc(-c3ccccc3)cc2n1	–	–	26.3	·	–	26.4
O=[N+]([O-])c1cccc(CN2[C@@H](Cc3ccccc3)COCCS2(=O)=O)c1	–	–	–	–	–	·
COc1ccc(NC(=O)c2ccc(NC(=O)COC(=O)CC(NC(=O)c3ccccc3Cl)c3ccccc3)cc2)cc1 (centres undefined)	–	–	26	–	–	–
Cc1onc(-c2ccccc2Cl)c1C(=O)N1CCC(C(N)=O)CC1	–	–	32.0	–	–	–
O=C(N[C@H](C(=O)N1CCC[C@H]1C(=O)NC1CCCC1)c1ccccc1)c1ccccc1	·	·	–	·	–	·
Cc1ccccc1C(=O)N(C)[C@H]1C[C@H]2c3[nH]c4c(-c5ccc6c(c5)OCO6)cccc4c3CCN2C(=O)[C@H]1[C@H](C)O	·	·	–	·	–	·
CC(=O)NC(c1ccccc1)c1nc(-c2cccnc2)cs1 (centres undefined)	–	–	–	·	–	·
Cc1[nH][nH]c(=O)c1C(c1c(C)[nH][nH]c1=O)c1cn(C)c2ccccc12	20.5	–	25.4	–	–	–
COc1ccc(Br)cc1[C@H]1[C@H]2C=CC[C@@H](C)[C@@H]2C(=O)N1Cc1ccccc1	–	–	–	–	–	·
CC(C)CN(C(=O)CSc1nnc(-c2cccs2)n1C1CC1)C1CCS(=O)(=O)C1 (centres undefined)	–	–	27	·	–	–
COc1ccc(C(C[N+](=O)[O-])c2c(C)cc3ccccn23)cc1 (centres undefined)	–	–	–	–	–	·
COc1ccc(NC(=O)COC(=O)c2c3c(nc4ccccc24)CCCC3)cc1	–	–	–	–	–	·
